Legend:
[1] = biological target: T1, Xanthine dehydrogenase/oxidase (Bos taurus, UniProt P80457); assay: Inhibition of bovine xanthine oxidase using xanthine as substrate preincubated for 10 mins followed by substrate addition measured for 15 mins by spectrophotometric method
[2] = biological target: T1, Xanthine dehydrogenase/oxidase; assay: Competitive inhibition of bovine xanthine oxidase using varying levels of xanthine as substrate preincubated for 10 mins followed by substrate addition measured for 15 mins by Lineweaver-Burk plot/Dixon plot analysis
How it was run: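 Run like the inhibition assay: XO (0.003 units/well) in 50 mM phosphate buffer pH 7.4, inhibitor in 90% DMSO, preincubated 10 min at 30 °C. Varied inhibitor and xanthine concentrations (0.0375, 0.075, 0.15, 0.300 mM), absorbance change at 295 nm over 15 min.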

Rattus norvegicus [3] = assay: In vivo inhibition of xanthine oxidase in Wistar rat assessed as retention time of 6-MP at 50 mg/kg, ip using 6-mercaptopurine as substrate after 6 hrs by UPLC method (reference value: 4.912 min); assay type: functional, organism-based
Rattus norvegicus [4] = assay: In vivo inhibition of xanthine oxidase in Wistar rat assessed as peak area of 6-MP at 50 mg/kg, ip using 6-mercaptopurine as substrate after 6 hrs by UPLC method (reference value: 7.3 mAU); assay type: functional
Rattus norvegicus [5] = assay: In vivo inhibition of xanthine oxidase in Wistar rat at 50 mg/kg, ip using 6-mercaptopurine as substrate after 6 hrs by UPLC method relative to control; assay type: functional
[6] = biological target: Xanthine dehydrogenase/oxidase (Bos taurus) (UniProt P80457)
Chain of Xanthine dehydrogenase/oxidase (Bos taurus) (P80457 whole entry, looked up): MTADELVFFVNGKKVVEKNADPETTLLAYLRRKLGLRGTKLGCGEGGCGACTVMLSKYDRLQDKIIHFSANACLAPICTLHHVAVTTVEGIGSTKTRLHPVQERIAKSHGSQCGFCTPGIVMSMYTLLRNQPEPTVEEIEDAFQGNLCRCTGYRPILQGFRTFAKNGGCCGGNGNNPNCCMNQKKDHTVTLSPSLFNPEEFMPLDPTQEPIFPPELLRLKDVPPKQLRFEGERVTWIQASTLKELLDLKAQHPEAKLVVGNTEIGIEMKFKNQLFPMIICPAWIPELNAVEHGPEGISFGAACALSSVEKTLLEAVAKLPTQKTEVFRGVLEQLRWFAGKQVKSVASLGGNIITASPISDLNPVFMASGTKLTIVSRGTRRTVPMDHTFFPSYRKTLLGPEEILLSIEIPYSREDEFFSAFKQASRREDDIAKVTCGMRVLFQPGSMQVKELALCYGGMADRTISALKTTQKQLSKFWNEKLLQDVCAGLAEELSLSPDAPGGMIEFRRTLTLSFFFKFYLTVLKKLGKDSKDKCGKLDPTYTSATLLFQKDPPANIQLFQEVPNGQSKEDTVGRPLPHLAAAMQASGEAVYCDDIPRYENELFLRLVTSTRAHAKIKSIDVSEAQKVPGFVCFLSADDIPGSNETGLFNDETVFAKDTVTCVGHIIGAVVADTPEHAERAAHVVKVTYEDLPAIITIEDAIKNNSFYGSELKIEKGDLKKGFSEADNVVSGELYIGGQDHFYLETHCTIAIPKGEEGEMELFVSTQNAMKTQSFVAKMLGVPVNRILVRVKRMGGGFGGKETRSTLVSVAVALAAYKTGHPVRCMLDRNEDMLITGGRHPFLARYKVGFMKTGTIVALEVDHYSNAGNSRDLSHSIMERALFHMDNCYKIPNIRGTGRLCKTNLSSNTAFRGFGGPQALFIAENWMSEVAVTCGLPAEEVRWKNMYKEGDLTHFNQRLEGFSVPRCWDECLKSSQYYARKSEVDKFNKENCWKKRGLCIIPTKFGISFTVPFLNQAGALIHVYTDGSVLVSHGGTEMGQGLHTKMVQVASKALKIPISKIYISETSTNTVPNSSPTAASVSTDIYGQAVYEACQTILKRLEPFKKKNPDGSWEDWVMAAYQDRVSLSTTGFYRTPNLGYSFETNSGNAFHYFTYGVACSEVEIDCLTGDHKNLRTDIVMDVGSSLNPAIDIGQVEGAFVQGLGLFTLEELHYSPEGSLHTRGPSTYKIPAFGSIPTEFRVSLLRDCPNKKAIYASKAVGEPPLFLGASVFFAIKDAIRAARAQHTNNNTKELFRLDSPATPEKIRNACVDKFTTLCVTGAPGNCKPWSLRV

T1 sequence (P80457 whole entry): as the sequence (P80457 whole entry, looked up) above

| IC50 ([1]; read-out: IC50) [µM] | IC50 [1] | SMILES | also measured |
| --- | --- | --- | --- |
| 184 | – | O=C(N/N=C/c1cccc([N+](=O)[O-])c1)c1cccnc1 | – |
| 211 | – | O=C(N/N=C/c1ccccc1)c1cccnc1 [NICOTINIC ACID BENZYLIDENE-HYDRAZIDE] | – |
| – | Not Active | O=C(N/N=C/c1cccc(O)c1)c1cccnc1 | – |
| 206 | – | O=C(N/N=C/c1cccc(Cl)c1)c1ccncc1 [N'-(3-CHLOROBENZYLIDENE)ISONICOTINOHYDRAZIDE] | – |
| 180 | – | Cc1ccccc1/C=N/NC(=O)c1cccnc1 | – |
| 205 | – | O=C(N/N=C/c1cccc(Cl)c1)c1cccnc1 | – |
| 10 | – | O=C(N/N=C/c1ccc(O)c(O)c1)c1cccnc1 | Ki [2]: 7.27 µM; Retention time (Rattus norvegicus [3]): 4.9 min; Activity (Rattus norvegicus [4]): 0.001 mAU |
| 175 | – | COc1cccc(/C=N/NC(=O)c2cccnc2)c1O | – |
| 54.8 | – | CCOc1cccc(/C=N/NC(=O)c2ccncc2)c1O | Ki [2]: 51.3 µM |
| – | Not Active | O=C(N/N=C/c1ccc(O)c(O)c1O)c1cccnc1 | – |
| – | Not Active | O=C(N/N=C/c1ccccc1F)c1ccncc1 | – |
| – | Not Active | CSc1ccc(/C=N/NC(=O)c2cccnc2)cc1 | – |
| – | Not Active | CCOc1ccc(/C=N/NC(=O)c2ccncc2)cc1OCC | – |
| 12.4 | – | O=C(N/N=C/c1ccc(O)c(O)c1)c1ccncc1 | Ki [2]: 15.5 µM; Retention time (Rattus norvegicus [3]): 4.95 min; Activity (Rattus norvegicus [4]): 47.4 mAU; inhibition in vivo at 50 mg/kg (Rattus norvegicus [5]): 28% |
| 330 | – | CCOc1ccc(/C=N/NC(=O)c2ccncc2)cc1 | – |
| – | Not Active | COc1ccc(/C=N/NC(=O)c2cccnc2)cc1OC | – |
| 179 | – | O=C(N/N=C/c1ccc(Cl)cc1)c1ccncc1 | – |
| 174 | – | O=C(N/N=C/c1ccccc1F)c1cccnc1 | – |
| – | Not Active | CCOc1ccc(/C=N/NC(=O)c2ccncc2)cc1O | – |

| IC50 ([1]; read-out: IC50) [µM] | IC50 [1] | SMILES | also measured |
| --- | --- | --- | --- |
| 184 | – | O=C(N/N=C/c1ccc(O)cc1)c1cccnc1 | – |
| 21.1 | – | COc1cccc(/C=N/NC(=O)c2ccncc2)c1O | Ki [2]: 15 µM |
| – | Not Active | COc1ccc(O)c(/C=N/NC(=O)c2ccncc2)c1 | – |
| – | Not Active | O=C(N/N=C/c1ccc(Cl)cc1Cl)c1ccncc1 | – |
| – | Not Active | O=C(N/N=C/c1ccccc1[N+](=O)[O-])c1ccncc1 | – |
| – | Not Active | O=C(N/N=C/c1ccccc1O)c1ccncc1 [SALINAZID] | – |
| – | Not Active | O=C(N/N=C/c1ccc(Cl)cc1Cl)c1cccnc1 | – |
| 198 | – | O=C(N/N=C/c1ccccc1Br)c1cccnc1 | – |
| – | Not Active | O=C(N/N=C/c1cc([N+](=O)[O-])ccc1Cl)c1ccncc1 | – |
| – | Not Active | COc1cccc(O)c1/C=N/NC(=O)c1cccnc1 | – |
| – | Not Active | O=C(N/N=C/c1ccc([N+](=O)[O-])cc1)c1ccncc1 [N'-(4-NITROBENZYLIDENE)ISONICOTINOHYDRAZIDE] | – |
| 161 | – | O=C(N/N=C/c1cc(O)cc(O)c1)c1cccnc1 | – |
| – | – | O=C(O)c1cccnc1 [NIACIN] | IC50 [6]: 518 µM |
| 0.96 | – | O=C(N/N=C/c1c(O)cc(O)cc1O)c1ccncc1 | Ki [2]: 0.82 µM; Retention time (Rattus norvegicus [3]): 4.92 min; Activity (Rattus norvegicus [4]): 73.5 mAU; inhibition in vivo at 50 mg/kg (Rattus norvegicus [5]): 44% |
| – | Not Active | O=C(N/N=C/c1ccccc1Cl)c1ccncc1 | – |
| – | Not Active | O=C(N/N=C/c1ccc(O)cc1)c1ccncc1 | – |
| – | Not Active | O=C(N/N=C/c1ccc(O)cc1O)c1ccncc1 | – |
| – | Not Active | COc1ccc(/C=N/NC(=O)c2ccncc2)cc1OC [VERAZIDE] | – |
| – | Not Active | O=C(N/N=C/c1ccc([N+](=O)[O-])cc1)c1cccnc1 | – |

| IC50 ([1]; read-out: IC50) [µM] | IC50 [1] | SMILES | also measured |
| --- | --- | --- | --- |
| – | Not Active | O=C(N/N=C/c1ccccc1[N+](=O)[O-])c1cccnc1 | – |
| – | Not Active | Cc1ccc(O)c(/C=N/NC(=O)c2cccnc2)c1 | – |
| – | – | Oc1ncnc2[nH]ncc12 [ALLOPURINOL] | Retention time (Rattus norvegicus [3]): 4.93 min; Activity (Rattus norvegicus [4]): 166.3 mAU; inhibition in vivo at 50 mg/kg (Rattus norvegicus [5]): 100% |
| – | Not Active | CN(C)c1ccc(/C=N/NC(=O)c2ccncc2)cc1 [N'-(4-DIMETHYLAMINOBENZYLIDENE)ISONICOTINOHYDRAZIDE] | – |
| 195 | – | O=C(N/N=C/c1ccc(Cl)cc1)c1cccnc1 | – |
| 264 | – | CCOc1cccc(/C=N/NC(=O)c2cccnc2)c1O | – |
| – | Not Active | O=C(N/N=C/c1ccccc1)c1ccncc1 [N'-BENZYLIDENE ISONICOTINOHYDRAZIDE] | – |
| – | Not Active | CCOc1ccccc1/C=N/NC(=O)c1cccnc1 | – |
| – | Not Active | CCOc1ccccc1/C=N/NC(=O)c1ccncc1 | – |
| – | Not Active | O=C(N/N=C/c1cccc(O)c1)c1ccncc1 | – |
| 242 | – | CCOc1ccc(/C=N/NC(=O)c2cccnc2)cc1 | – |
| – | Not Active | COc1ccc(/C=N/NC(=O)c2ccncc2)cc1O | – |
| – | Not Active | COc1ccc(/C=N/NC(=O)c2cccnc2)c(OC)c1OC | – |
| – | Not Active | COc1ccccc1/C=N/NC(=O)c1cccnc1 | – |
| – | Not Active | CN(C)c1ccc(/C=N/NC(=O)c2cccnc2)cc1 | – |
| – | Not Active | CSc1ccc(/C=N/NC(=O)c2ccncc2)cc1 | – |
| 174 | – | O=C(N/N=C/c1cccc([N+](=O)[O-])c1)c1ccncc1 | – |
| – | Not Active | COc1ccc(O)c(/C=N/NC(=O)c2cccnc2)c1 | – |

— ChEMBL document CHEMBL4011602, “Xanthine oxidase inhibitory activity of nicotino/isonicotinohydrazides: A systematic approach from in vitro, in silico to in vivo studies” (Bioorg Med Chem, 2017)
